Data published in PubChem BioAssay AID623982 (Broad Institute, 2012).
“And” between values parts separate entries of the source, which are not always exact repeats. Equal entries are not always repeated. The source made the active and inactive calls.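 The calls were made as follows: active = compounds cutting fungal growth signal with fitted half-effect dose at most twice the top valid dose; inconclusive = flat curve at 30 to 70% inhibition, or poor fit; inactive = the rest.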

Legend:
[1] = tested on: C. albicans CaCi-17 growth, Alamar Blue fluorescence, 48 h; test: C. albicans CaCi-17 antifungal growth inhibitors – CaCi-17 strain, retest, dry powder, set 3, dose response (AID 623982)
In short: (§1)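 Medium – buffered RPMI · Read-out – growth inhibition indicated by fluorescence signal loss · Benchmarks – amphotericin B at 10 µM as positive control · Times – 48 h exposure, 37 °C, humidified, static · Technique – Alamar Blue fluorescence, 2 h dye incubation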

[2] = as above; settings: C. albicans CaCi-17 growth, Alamar Blue fluorescence, 48 h; at 3 µM (top of the series)
In short: as §1

SMILES | AC50 [1] [nM] | activity change, negative = inhibition [2]
CCOC(=O)N1C(=O)C2(CCCCC2)N(c2ccc(F)cc2)C1=S | 783 | –
C/C=C/[C@@H]1[C@H]2C[C@@H](C)CC[C@@H]2C(C)=C[C@H]1C(=O)c1c(O)c(-c2ccc(O)cc2)c[nH]c1=O | – | 54.1% (inactive)
CCOC(=O)N1C(=O)C2(CCCCC2)N(c2cccc(C)c2)C1=S | – | 70.9% (inactive)
CCOC(=O)N1C(=O)C2(CCCCC2)N(c2ccccc2)C1=S | – | 104% (inactive)
CCOC(=O)N1C(=O)C2(CCCCC2)N(c2ccc(C)cc2)C1=S | – | 100% (inactive) and 85.9% (inactive)
CC1/C=C/C=C\C=C\C=C\C=C\C=C\C=C\C(O[C@H]2OC(C)C(O)C(N)C2O)CC2OC(O)(CC(O)CC(O)C(O)CCC(O)CC(O)CC(=O)OC(C)C(C)C1O)CC(O)C2C(=O)O (stereo partly specified) | 83.8 | –
